Data set [1] has as its target T1, Angiotensin II receptor (AT-1) type-1 (Rattus norvegicus, UniProt P29089+P25095).
T1 sequence (P29089 whole entry): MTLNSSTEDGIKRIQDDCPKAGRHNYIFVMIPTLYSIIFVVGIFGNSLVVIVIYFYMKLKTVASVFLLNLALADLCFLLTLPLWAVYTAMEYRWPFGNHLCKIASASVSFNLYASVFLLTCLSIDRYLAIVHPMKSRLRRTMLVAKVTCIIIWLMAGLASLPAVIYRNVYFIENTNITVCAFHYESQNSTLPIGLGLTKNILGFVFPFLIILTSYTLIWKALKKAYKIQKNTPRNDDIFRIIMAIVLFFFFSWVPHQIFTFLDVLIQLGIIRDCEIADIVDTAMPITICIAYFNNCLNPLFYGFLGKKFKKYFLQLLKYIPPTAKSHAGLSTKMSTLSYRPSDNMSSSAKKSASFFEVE
T1 sequence (P25095 whole entry): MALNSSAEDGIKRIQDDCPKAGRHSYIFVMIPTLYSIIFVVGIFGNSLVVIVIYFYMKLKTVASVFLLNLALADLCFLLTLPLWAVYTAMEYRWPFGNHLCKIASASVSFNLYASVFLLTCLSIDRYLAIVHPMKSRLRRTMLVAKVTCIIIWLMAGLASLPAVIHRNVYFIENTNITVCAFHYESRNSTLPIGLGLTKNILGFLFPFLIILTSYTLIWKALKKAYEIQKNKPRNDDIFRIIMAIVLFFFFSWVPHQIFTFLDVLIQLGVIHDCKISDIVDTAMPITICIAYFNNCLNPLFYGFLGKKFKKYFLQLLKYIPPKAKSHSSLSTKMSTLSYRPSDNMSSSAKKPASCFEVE
Description: Displacement of [125I]-Ang II from rat liver membrane angiotensin II type 1 (AT1) receptor. On the technique in general: In a radioligand displacement assay an active substance lowers the binding of a labelled ligand.

For data set [2], the species on record is Rattus norvegicus. Description: Compound was tested for its ability to rise duodenal alkaline secretion in rats was determined. In kind it is functional. In short, it runs like this:
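Anaesthetized (pentobarbital ip 60 mg/kg, then 30 mg kg-1 h-1) nonfasted male Sprague-Dawley rats at 38 °C. Isolated duodenal segment with bile duct diverted, perfused with recirculating isotonic saline. HCO3- output pH-stat titrated to pH 7.4 with 0.02 M HCl. Intravenous infusion; net change is the 30-45 min value minus the last 15 min basal. Mean ± SEM, n = 5; ANOVA with Bonferroni.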

The subject of data set [3] is Rattus norvegicus. Kind of data set: Concentration of compound required to stimulate secretion of duodenal alkaline secretion in rats when administered intralbuminally was determined. Format: functional. Put shortly:
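Same anaesthetized Sprague-Dawley duodenal pH-stat preparation (saline perfusate titrated to pH 7.4 with 0.02 M HCl). Here the agonist went into the intraluminal perfusate at 100 µM, with PD 123,319 at 150 µM intraluminally for antagonism. Net change over basal at 30-45 min; n = 5.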

For data set [4], the target named is Mitogen-activated protein kinase 3 (Homo sapiens) (UniProt P27361). Description: Concentration required to abolish MAPK activity in mouse neuroblastoma and rat glioma hybrid NG 108-15 cells. Format: functional, cell-based.
Sequence of Mitogen-activated protein kinase 3 (Homo sapiens) (P27361 whole entry): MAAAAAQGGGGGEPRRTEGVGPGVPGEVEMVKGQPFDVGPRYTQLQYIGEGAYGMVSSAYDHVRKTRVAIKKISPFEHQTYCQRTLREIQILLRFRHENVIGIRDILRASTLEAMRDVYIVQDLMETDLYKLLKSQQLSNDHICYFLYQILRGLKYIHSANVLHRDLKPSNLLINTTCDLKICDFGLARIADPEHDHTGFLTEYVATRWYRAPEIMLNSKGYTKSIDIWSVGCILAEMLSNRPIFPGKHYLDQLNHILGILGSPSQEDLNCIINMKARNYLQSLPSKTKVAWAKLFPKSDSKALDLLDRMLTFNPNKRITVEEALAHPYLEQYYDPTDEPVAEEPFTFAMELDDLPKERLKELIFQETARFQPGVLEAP
Data set [5] deals with Type-2 angiotensin II receptor (Sus scrofa). Description: Displacement of [125I]-Ang II from pig uterus membrane angiotensin II type 2 (AT2) receptor.
The subject of data set [6] is NG108-15. Description: Concentration of compound required to induce neurite outgrowth in mouse neuroblastoma and rat glioma hybrid NG 108-15 cells was determined. In kind it is functional. In short, it runs like this: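 NG108-15 cells (passage 7-30) in DMEM/10% FBS/HAT at 37 °C, 7% CO2, plated at 3 × 10^4 cells per 35 mm dish. First stimulation 24 h after plating, agonist given daily over 1 pM-1 µM for 3 days. Phase-contrast scoring: a neurite longer than the cell body counts as positive. At least 140 cells, three independent experiments.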

A short description of data set [7]: Half life after oral administration in rat was determined. Particulars: in vivo. Format: ADME, organism-based. Put shortly:
(§1)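 Male Sprague-Dawley rats (ca. 6-7 weeks), triplicate groups; oral gavage at 30, 100 and 300 µg/kg and single iv tail-vein bolus at 30 µg/kg. Tail-vein blood at 30 min and 1, 2, 4, 6, 8, 24 h, heparinized plasma, acetonitrile precipitation, LC-MS/MS (positive-ion SRM 476.3→293.2). Bioavailability from AUC0-8h rather than AUC0-∞.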

The subject of data set [8] is NG108-15. Description: Concentration of compound required to induce cell death of mouse neuroblastoma and rat glioma hybrid NG 108-15 cells was determined. In kind it is functional. Put shortly:
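NG108-15 neuroblastoma × glioma hybrid cells (passage 7-30) were grown in DMEM with 10% FBS, HAT supplement and gentamycin at 37 °C under 7% CO2. They were treated 24 h after plating, with compound added daily, at 1 pM to 1 µM for 3 days. Cell death was judged by phase-contrast microscopy and micrographs.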

Data set [9] can be described thus: Bioavailability after oral administration in rat was determined; range is 20-30. The following applies: in vivo, read-out: Bioavailabiility. In kind it is ADME, organism-based. In short, it runs like this: as §1

pIC50, pKi: −log10 of the molar value.

We go through 13 molecules from ChEMBL document CHEMBL1138699, “Design, synthesis, and biological evaluation of the first selective nonpeptide AT2 receptor agonist” (J Med Chem, 2004).

The Ki is the dissociation constant of the complex between target and ligand, obtained from inhibition or displacement. The low end stands for a stronger hold on the target, the high end for a looser hold on the target. A word on the IC50: it is the midpoint of a concentration-inhibition curve. The pIC50 is the IC50 on a negative log10 scale, so that one unit is a factor of ten. Usually half-life stands for the time needed for the level to fall by half in the phase considered. One may read the pKi as the negative decadic logarithm of the Ki, by convention in mol/L. A lower pKi goes with a large Ki.

Regarding `CCCCOC(=O)NS(=O)(=O)c1sc(CC(C)C)cc1-c1ccc(Cn2cnc3cccnc32)cc1`, the inhibition constant (Ki) in [1] is listed as greater than 10000 nM.
As for `CCCCOC(=O)NS(=O)(=O)c1sc(CC(C)C)cc1-c1ccc(Cn2ccnc2C)cc1`, in data set [1], the Ki was greater than 10000 nM.
With `Cc1cc(Cn2cnc3c2C[C@@H](C(=O)O)N(C(=O)C(c2ccccc2)c2ccccc2)C3)ccc1N(C)C.O=C(O)C(F)(F)F.O=C(O)C(F)(F)F`, the Activity in the data set filed under Rattus norvegicus [2] is 0.3 mg/h/kg; with Rattus norvegicus [3], 150 µM. This molecule displayed an IC50 in [1] greater than 10000 nM.
Regarding `COc1cccc(-c2cc(=O)c3ccccc3o2)c1N`, the Activity in data set [4] amounted to 10 µM.
For the molecule `CCCCOC(=O)NS(=O)(=O)c1sc(CC(C)C)cc1Cc1ccc(-n2ccnc2)cc1`, the Ki in data set [1] is reported as greater than 10000 nM.
Consider `CCCCOC(=O)NS(=O)(=O)c1sc(CC(C)C)cc1-c1ccc(C#N)cc1`, for which the Ki in data set [1] is greater than 10000 nM.
As to `CCCCOC(=O)NS(=O)(=O)c1ccc(Cc2cccc(OC)c2)cc1-c1ccc(Cn2c(CC)nc3c(C)cc(C)nc32)cc1`, the pIC50 in [5] is 7.00; in data set [1] it was 8.85.
With `CCCCOC(=O)NS(=O)(=O)c1sc(CC(C)C)cc1-c1ccc(Cn2ccnc2)cc1` [BULOXIBUTID], the Activity is greater than 0.1 nM with NG108-15 [6], 0.03 mg/h/kg in the data set listed under Rattus norvegicus [2], 100 µM in the data set with Rattus norvegicus [3] and 1 µM with NG108-15 [8]. In [7], this molecule showed a half-life of 4 h. The molecule further showed a Ki in [1] greater than 10000 nM. Besides, the bioavailability in data set [9] was less than 30%.
On to `CCCCOC(=O)NS(=O)(=O)c1sc(CC(C)C)cc1-c1ccc(Cn2cnc3ccccc32)cc1`, for which the inhibition constant Ki in data set [1] is listed as 500 nM.
Regarding `CCCCOC(=O)NS(=O)(=O)c1sc(CC(C)C)cc1-c1ccc(Cn2c(CC)nc3ccccc32)cc1`, the inhibitory constant (Ki) in [1] is greater than 10000 nM.
Take `CCCCOC(=O)NS(=O)(=O)c1sc(CC(C)C)cc1-c1ccc(Cn2c(CC)nc3c(C)cc(C)nc32)cc1`: in data set [1], the negative-log IC50 (pIC50) was 8.96 and the negative logarithm of the Ki (pKi) was 8.41.
`CCCCOC(=O)NS(=O)(=O)c1sc(CC(C)C)cc1Cc1ccc(C#N)cc1` displayed an inhibitory constant (Ki) in data set [1] greater than 10000 nM.
As to `CCCCOC(=O)NS(=O)(=O)c1sc(CC(C)C)cc1-c1ccc(CC#N)cc1`, the Ki in data set [1] worked out at 100 nM.
